Laboratory results from ChEMBL document CHEMBL1150264, “Design and microwave-assisted synthesis of novel macrocyclic peptides active at melanocortin receptors: discovery of potent and selective hMC5R receptor antagonists” (J Med Chem, 2008).
Calls of active or inactive are those of the source. No cut-off for these calls is given here.

Tests used:
[1] = target: T1, Melanocyte-stimulating hormone receptor (Homo sapiens, UniProt Q01726); experiment: Displacement of [125I]-[Nle4, D-Phe7]alpha-MSH from human melanocortin 1 receptor expressed in HEK293 cells; format: cell-based
Outline: (§1)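 Whole HEK293 cells stably expressing each hMCR, seeded 48 h before assay (50000 cells/well), washed in MEM with 25 mM bicarbonate. Cells incubated 40 min at 37 °C with unlabeled peptide plus [125I]-NDP-α-MSH (33.06 pM, 20000 cpm/well) in MEM, 25 mM HEPES pH 7.4, 0.2% BSA, 1 mM 1,10-phenanthroline, leupeptin, bacitracin. Cells washed, lysed with NaOH/Triton X-100, and gamma-counted. IC50 by nonlinear fit, two experiments in triplicate […].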
Target sequence in this assay (Q01726 whole entry): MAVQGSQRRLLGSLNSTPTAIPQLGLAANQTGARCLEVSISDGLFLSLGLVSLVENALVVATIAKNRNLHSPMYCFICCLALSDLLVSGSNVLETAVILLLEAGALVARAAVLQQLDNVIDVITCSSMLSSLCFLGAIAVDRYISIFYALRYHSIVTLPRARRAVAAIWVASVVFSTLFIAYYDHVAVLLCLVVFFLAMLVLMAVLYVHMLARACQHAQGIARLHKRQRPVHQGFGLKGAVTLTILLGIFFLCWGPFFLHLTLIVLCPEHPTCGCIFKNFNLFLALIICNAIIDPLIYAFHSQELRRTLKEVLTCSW

[2] = target: T1, Melanocyte-stimulating hormone receptor; experiment: Agonist activity at human melanocortin 1 receptor expressed in HEK293 cells assessed as cAMP accumulation; format: functional, cell-based
Outline: (§2)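 Stably transfected HEK293 cells seeded 48 h before assay (50000 cells/well), rinsed, preincubated 1 min at 37 °C in Earle's balanced salt solution with 0.5 mM IBMX, then given peptide at varying concentrations for 3 min at 37 °C. Stopped with ice-cold Tris/EDTA and boiling 7 min. cAMP measured by [3H]cAMP competition for PKA against a standard curve. EC50 by nonlinear least-squares fit, mean of two experiments in triplicate.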
Target sequence in this assay (Q01726 whole entry): as above

[3] = target: T1, Melanocyte-stimulating hormone receptor; experiment: Agonist activity at human melanocortin 1 receptor expressed in HEK293 cells assessed as cAMP accumulation at 10 uM realtive to MT2; format: functional, cell-based
Outline: (§3)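 cAMP accumulation assay in stably transfected HEK293 cells: 0.5 mM IBMX preincubation, 3 min ligand exposure at 37 °C, [3H]cAMP/PKA binding read-out against a standard curve. The cAMP produced at 10 μM ligand is expressed as percent of that produced by 10 μM MT-II (% max effect).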
Target sequence in this assay (Q01726 whole entry, looked up): as the sequence (Q01726 whole entry) above

[4] = target: T2, Melanocortin receptor 3 (Homo sapiens, UniProt P41968); experiment: Displacement of [125I]-[Nle4, D-Phe7]alpha-MSH from human melanocortin 3 receptor expressed in HEK293 cells at 10 uM; format: cell-based
[5] = target: T2, Melanocortin receptor 3; experiment: Agonist activity at human melanocortin 3 receptor expressed in HEK293 cells assessed as cAMP accumulation at 10 uM; format: functional, cell-based; outline: as §3
[6] = target: T2, Melanocortin receptor 3; experiment: Agonist activity at human melanocortin 3 receptor expressed in HEK293 cells assessed as cAMP accumulation at 10 uM realtive to MT2; format: functional, cell-based; outline: as §3
[7] = target: T3, Melanocortin receptor 4 (Homo sapiens, UniProt P32245); experiment: Displacement of [125I]-[Nle4, D-Phe7]alpha-MSH from human melanocortin 4 receptor expressed in HEK293 cells; format: cell-based; outline: as §1
[8] = target: T3, Melanocortin receptor 4; experiment: Agonist activity at human melanocortin 4 receptor expressed in HEK293 cells assessed as cAMP accumulation at 10 uM; format: functional, cell-based; outline: as §3
[9] = target: T3, Melanocortin receptor 4; experiment: Agonist activity at human melanocortin 4 receptor expressed in HEK293 cells assessed as cAMP accumulation at 10 uM realtive to MT2; format: functional, cell-based; outline: as §3
[10] = target: T4, Melanocortin receptor 5 (Homo sapiens, UniProt P33032); experiment: Displacement of [125I]-[Nle4, D-Phe7]alpha-MSH from human melanocortin 5 receptor expressed in HEK293 cells; format: cell-based; outline: as §1
[11] = target: T4, Melanocortin receptor 5; experiment: Agonist activity at human melanocortin 5 receptor expressed in HEK293 cells assessed as cAMP accumulation at 10 uM; format: functional, cell-based; outline: as §3
[12] = target: T4, Melanocortin receptor 5; experiment: Agonist activity at human melanocortin 5 receptor expressed in HEK293 cells assessed as cAMP accumulation at 10 uM realtive to MT2; format: functional, cell-based; outline: as §3
[13] = target: T2, Melanocortin receptor 3; experiment: Displacement of [125I]-[Nle4, D-Phe7]alpha-MSH from human melanocortin 3 receptor expressed in HEK293 cells; format: cell-based; outline: as §1
[14] = target: T2, Melanocortin receptor 3; experiment: Agonist activity at human melanocortin 3 receptor expressed in HEK293 cells assessed as cAMP accumulation; format: functional, cell-based; outline: as §2
[15] = target: T3, Melanocortin receptor 4; experiment: Displacement of [125I]-[Nle4, D-Phe7]alpha-MSH from human melanocortin 4 receptor expressed in HEK293 cells at 10 uM; format: cell-based
[16] = target: T1, Melanocyte-stimulating hormone receptor; experiment: Displacement of [125I]-[Nle4, D-Phe7]alpha-MSH from human melanocortin 1 receptor expressed in HEK293 cells at 10 uM; format: cell-based
Target sequence in this assay (Q01726 whole entry, looked up): as the sequence (Q01726 whole entry) above

[17] = target: T1, Melanocyte-stimulating hormone receptor; experiment: Agonist activity at human melanocortin 1 receptor expressed in HEK293 cells assessed as cAMP accumulation at 10 uM; format: functional, cell-based; outline: as §3
Target sequence in this assay (Q01726 whole entry, looked up): as the sequence (Q01726 whole entry) above

[18] = target: T4, Melanocortin receptor 5; experiment: Displacement of [125I]-[Nle4, D-Phe7]alpha-MSH from human melanocortin 5 receptor expressed in HEK293 cells at 10 uM; format: cell-based
[19] = target: T3, Melanocortin receptor 4; experiment: Agonist activity at human melanocortin 4 receptor expressed in HEK293 cells assessed as cAMP accumulation; format: functional, cell-based; outline: as §2
[20] = target: T4, Melanocortin receptor 5; experiment: Agonist activity at human melanocortin 5 receptor expressed in HEK293 cells assessed as cAMP accumulation; format: functional, cell-based; outline: as §2
[21] = target: T4, Melanocortin receptor 5; experiment: Antagonist activity at human melanocortin 5 receptor expressed in HEK293 cells; format: functional, cell-based
Outline: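 Antagonism at hMC5R in the HEK293 cAMP assay (IBMX, 3 min at 37 °C, [3H]cAMP/PKA read-out). Four antagonist doses spanning 10−10 to 10−6 M were tested against MT-II agonist dose-response curves. pA2 derived by Schild analysis.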

T3 sequence (P32245 whole entry): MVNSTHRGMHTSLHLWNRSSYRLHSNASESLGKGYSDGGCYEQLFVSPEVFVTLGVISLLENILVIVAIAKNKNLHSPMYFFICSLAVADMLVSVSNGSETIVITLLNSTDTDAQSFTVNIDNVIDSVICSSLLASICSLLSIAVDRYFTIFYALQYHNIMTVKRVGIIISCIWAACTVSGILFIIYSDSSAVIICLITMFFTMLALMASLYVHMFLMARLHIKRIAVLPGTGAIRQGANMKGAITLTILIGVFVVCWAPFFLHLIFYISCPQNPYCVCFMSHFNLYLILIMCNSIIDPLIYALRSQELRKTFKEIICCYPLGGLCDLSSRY
T4 sequence (P33032 whole entry): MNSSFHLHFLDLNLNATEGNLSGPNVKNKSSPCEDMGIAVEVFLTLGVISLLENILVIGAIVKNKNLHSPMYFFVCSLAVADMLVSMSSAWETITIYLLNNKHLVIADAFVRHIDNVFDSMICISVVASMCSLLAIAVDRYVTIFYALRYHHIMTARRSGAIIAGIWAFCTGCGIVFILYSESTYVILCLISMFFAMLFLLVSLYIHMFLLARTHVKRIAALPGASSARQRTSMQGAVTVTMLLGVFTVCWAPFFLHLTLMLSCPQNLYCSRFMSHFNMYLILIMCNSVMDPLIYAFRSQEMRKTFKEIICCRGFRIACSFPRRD
T2 sequence (P41968 whole entry): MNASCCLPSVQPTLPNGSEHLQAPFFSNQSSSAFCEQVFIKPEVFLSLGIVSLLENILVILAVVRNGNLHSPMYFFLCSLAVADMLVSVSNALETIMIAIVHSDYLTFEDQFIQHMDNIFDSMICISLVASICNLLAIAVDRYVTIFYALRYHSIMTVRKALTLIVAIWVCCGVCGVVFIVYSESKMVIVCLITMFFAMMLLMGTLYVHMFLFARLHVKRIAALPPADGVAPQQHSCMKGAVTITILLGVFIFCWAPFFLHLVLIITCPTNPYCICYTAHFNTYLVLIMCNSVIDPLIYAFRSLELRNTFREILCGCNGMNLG

IC50 [1] [nM] | EC50 [2] [nM] | Activity [3] [%] | Activity [4] | Activity [5] | Activity [6] [%] | Activity [8] | Activity [9] [%] | IC50 [10] [nM] | Activity [11] | Activity [12] [%] | IC50 [13] [nM] | EC50 [14] [nM] | Activity [15] | Activity [16] | Activity [17] | Activity [18] | Structure (SMILES) | other results
1000 | 100 | 105 | inactive | inactive | 0 | inactive | 1 | > 2000 | inactive | 0 |  |  |  |  |  |  | N=C(N)NCCC[C@@H]1NC(=O)[C@@H](Cc2ccccc2)NC(=O)[C@H](Cc2cnc[nH]2)NC(=O)c2cc([N+](=O)[O-])ccc2SC[C@@H](C(N)=O)NC(=O)[C@@H](Cc2c[nH]c3ccccc23)NC1=O | IC50 [7]: > 1000 nM
180 | 71 |  |  |  |  |  |  | 340 |  |  | 610 | 56 |  |  |  |  | NC(=O)[C@@H]1CSc2ccc([N+](=O)[O-])cc2C(=O)N[C@@H](Cc2cnc[nH]2)C(=O)N[C@H](Cc2ccccc2)C(=O)N[C@@H](CCCN=C(N)N)C(=O)N[C@@H](Cc2ccc3ccccc3c2)C(=O)N1 | IC50 [7]: > 1000 nM
 |  |  |  |  |  |  |  |  |  |  |  |  |  |  |  |  | NC(=O)[C@@H]1CSc2ccc([N+](=O)[O-])cc2C(=O)N[C@@H](Cc2cnc[nH]2)C(=O)N[C@@H](Cc2ccc3ccccc3c2)C(=O)N[C@@H](CCCN=C(N)N)C(=O)N[C@@H](Cc2c[nH]c3ccccc23)C(=O)N1 | IC50 ([1]; hek293): > 2000 nM; IC50 ([13]; hek293): > 1000 nM; EC50 ([14]; hek293): 50 nM; IC50 ([7]; hek293): > 5000 nM; IC50 ([10]; hek293): 130 nM
760 | > 10000 |  |  |  |  |  |  | 760 |  |  | 190 |  |  |  |  |  | NC(=O)[C@@H]1CSc2ccc([N+](=O)[O-])cc2C(=O)N[C@@H](Cc2cnc[nH]2)C(=O)N[C@H](Cc2ccc3ccccc3c2)C(=O)N[C@@H](CCCN=C(N)N)C(=O)N[C@@H](Cc2c[nH]c3ccccc23)C(=O)N1 | 
> 1000 | > 1000 | 52 | inactive |  | 40 | inactive | 0 | 560 | inactive | 0 |  | > 5000 | inactive |  |  |  | N=C(N)NCCC[C@@H]1NC(=O)[C@@H](Cc2ccccc2)NC(=O)C2(Cc3ccccc3C2)NC(=O)c2cc([N+](=O)[O-])ccc2SC[C@@H](C(N)=O)NC(=O)[C@H](Cc2c[nH]c3ccccc23)NC1=O | 
 |  | 0 | inactive | inactive | 0 | inactive | 0 |  | inactive | 0 |  |  | inactive | inactive | inactive | inactive | N=C(N)NCCC[C@@H]1NC(=O)[C@@H](Cc2ccccc2)NC(=O)[C@H]2C[C@@H](O)CN2C(=O)c2cc([N+](=O)[O-])ccc2SC[C@@H](C(N)=O)NC(=O)[C@H](Cc2c[nH]c3ccccc23)NC1=O | 
 |  |  |  |  |  |  |  |  |  |  |  |  |  |  |  |  | NC(=O)[C@@H]1CSc2ccc([N+](=O)[O-])cc2C(=O)N[C@@H](Cc2cnc[nH]2)C(=O)N[C@@H](Cc2ccc(N)cc2)C(=O)N[C@@H](CCCN=C(N)N)C(=O)N[C@@H](Cc2c[nH]c3ccccc23)C(=O)N1 | IC50 ([1]; hek293): > 10000 nM; EC50 ([2]; hek293): > 1000 nM; IC50 ([13]; hek293): > 1000 nM; EC50 ([14]; hek293): 150 nM
> 2000 | 810 | 92 |  |  | > 100 | inactive | 0 | 38 | inactive | 0 | > 1000 | > 4000 | inactive |  |  |  | N=C(N)NCCC[C@@H]1NC(=O)[C@@H](Cc2ccccc2)NC(=O)[C@H](CC2CCCCC2)NC(=O)c2cc([N+](=O)[O-])ccc2SC[C@@H](C(N)=O)NC(=O)[C@H](Cc2c[nH]c3ccccc23)NC1=O | 
 |  | 0 | inactive | inactive | 0 | inactive | 0 |  | inactive | 0 |  |  | inactive | inactive | inactive | inactive | N=C(N)NCCC[C@@H]1NC(=O)[C@@H](Cc2ccccc2)NC(=O)[C@H](Cc2cnc[nH]2)NC(=O)c2cc([N+](=O)[O-])ccc2SC[C@@H](C(N)=O)NC(=O)[C@@H](Cc2ccccc2)NC1=O | 
 |  | 0 | inactive | inactive | 0 | inactive | 0 |  | inactive | 0 |  |  | inactive | inactive | inactive | inactive | NCCC[C@@H]1NC(=O)[C@@H](Cc2ccccc2)NC(=O)[C@H](Cc2cnc[nH]2)NC(=O)c2cc([N+](=O)[O-])ccc2SC[C@@H](C(N)=O)NC(=O)[C@H](Cc2c[nH]c3ccccc23)NC1=O | 
> 1000 |  | 0 |  |  | > 100 | inactive | 0 | 58 | inactive | 0 | 380 | > 1000 |  |  | inactive |  | N=C(N)NCCC[C@@H]1NC(=O)[C@@H](Cc2ccccc2)NC(=O)[C@@H]2CCCN2C(=O)c2cc([N+](=O)[O-])ccc2SC[C@@H](C(N)=O)NC(=O)[C@H](Cc2c[nH]c3ccccc23)NC1=O | IC50 [7]: > 1000 nM
3.7 | 2 |  |  |  |  |  |  | 190 |  |  | 40 | 2 |  |  |  |  | NC(=O)[C@@H]1CSc2ccc([N+](=O)[O-])cc2C(=O)N[C@@H](Cc2cnc[nH]2)C(=O)N[C@H](Cc2ccccc2)C(=O)N[C@@H](CCCN=C(N)N)C(=O)N[C@@H](Cc2c[nH]c3ccccc23)C(=O)N1 | IC50 [7]: 47 nM; EC50 [19]: 37 nM; EC50 [20]: 44 nM
 |  | 0 |  |  | 21 | inactive | 0 |  | inactive | 0 |  |  |  |  | inactive |  | N=C(N)NCCC[C@@H]1NC(=O)[C@H](Cc2ccc3ccccc3c2)NC(=O)[C@H](Cc2cnc[nH]2)NC(=O)c2cc([N+](=O)[O-])ccc2SC[C@@H](C(N)=O)NC(=O)[C@H](Cc2c[nH]c3ccccc23)NC1=O | pA2 [21]: 8.3
 |  | 0 | inactive | inactive | 0 | inactive | 0 |  | inactive | 0 |  |  | inactive | inactive | inactive | inactive | N=C(N)NCCC[C@@H]1NC(=O)[C@H](CCCNC(N)=O)NC(=O)[C@H](Cc2cnc[nH]2)NC(=O)c2cc([N+](=O)[O-])ccc2SC[C@@H](C(N)=O)NC(=O)[C@H](Cc2c[nH]c3ccccc23)NC1=O | 
 |  | 0 |  | inactive | 0 | inactive | 0 |  | inactive | 0 | > 1000 |  | inactive | inactive | inactive | inactive | NCCCC[C@@H]1NC(=O)[C@@H](Cc2ccccc2)NC(=O)[C@H](Cc2cnc[nH]2)NC(=O)c2cc([N+](=O)[O-])ccc2SC[C@@H](C(N)=O)NC(=O)[C@H](Cc2c[nH]c3ccccc23)NC1=O | 
